Assay results taken from ChEMBL document CHEMBL5620363, “HIV-1 protease inhibitors with a P1 phosphonate modification maintain potency against drug-resistant variants by increased interactions with flap residues” (Eur J Med Chem, 2023).

Experiments:
Protease [1] = target: Protease (Human immunodeficiency virus 1, UniProt Q9YQ12, I84V); assay: Binding affinity to drug-resistant HIV-1 protease I84V mutant expressed in Escherichia coli TAP-106 cells assessed as inhibition constant using a EDANS/DABCYL FRET-peptide substrate preincubated for 1 hr followed by substrate addition measured after 1 hr by fluorogenic assay
Chain of Protease (Human immunodeficiency virus 1, UniProt Q9YQ12, I84V) (Q9YQ12 entry or part of it I84V): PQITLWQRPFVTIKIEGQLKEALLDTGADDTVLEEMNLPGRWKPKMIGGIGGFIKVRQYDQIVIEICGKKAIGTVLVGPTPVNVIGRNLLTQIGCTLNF

Protease [2] = target: Protease (Human immunodeficiency virus 1, UniProt Q9YQ12, A71V/I50V); assay: Binding affinity to drug-resistant HIV-1 protease I50V/A71V mutant expressed in Escherichia coli TAP-106 cells assessed as inhibition constant using a EDANS/DABCYL FRET-peptide substrate preincubated for 1 hr followed by substrate addition measured after 1 hr by fluorogenic assay
Chain of Protease (Human immunodeficiency virus 1, UniProt Q9YQ12, A71V/I50V) (Q9YQ12 entry or part of it A71V/I50V): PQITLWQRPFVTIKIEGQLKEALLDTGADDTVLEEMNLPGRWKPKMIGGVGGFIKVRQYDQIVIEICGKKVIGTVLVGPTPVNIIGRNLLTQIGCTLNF

[3] = Binding affinity to drug-resistant HIV-1 protease I13V/G16E/V32I/L33F/K45I/M46I/V82F/I84V mutant expressed in Escherichia coli TAP-106 cells assessed as inhibition constant using a EDANS/DABCYL FRET-peptide substrate preincubated for 1 hr followed by substrate addition measured after 1 hr by fluorogenic assay; set-up: species or system Human immunodeficiency virus 1
[4] = Binding affinity to drug-resistant HIV-1 protease I13V/G16E/V32I/L33F/K45I/M46I/V82F/I84V/A71V/L76V mutant expressed in Escherichia coli TAP-106 cells assessed as inhibition constant using a EDANS/DABCYL FRET-peptide substrate preincubated for 1 hr followed by substrate addition measured after 1 hr by fluorogenic assay; set-up: species or system Human immunodeficiency virus 1
[5] = Binding affinity to drug-resistant HIV-1 protease I13V/G16E/V32I/L33F/K45I/M46I/V82F/I84V/A71V/L76V/I54L mutant expressed in Escherichia coli TAP-106 cells assessed as inhibition constant using a EDANS/DABCYL FRET-peptide substrate preincubated for 1 hr followed by substrate addition measured after 1 hr by fluorogenic assay; set-up: species or system Human immunodeficiency virus 1
[6] = system: Human immunodeficiency virus 1; assay: Antiviral activity against wild-type HIV-1 NL4-3 infected in human TZM-bl cells using virus particles harvested from 18 hrs drug-treated HEK293T cells harboring viral transfection assessed as reduction in viral infection measured after 48 hrs in TZM-bl cells by luciferase based assay; assay type: functional, organism-based; settings: Human immunodeficiency virus 1, NL4-3, TZM-bl
HEK-293T = assay: Cytotoxicity against HEK293T cells incubated for 48 hrs by absorbance based assay; assay type: toxicity, cell-based; settings: human, hek-293t, 48 h
TZM = assay: Cytotoxicity against human TZM-bl cells incubated for 48 hrs by absorbance based assay; assay type: toxicity, cell-based
[7] = system: Human immunodeficiency virus 1; assay: Antiviral activity against wild-type HIV-1 NL4-3 infected in human TZM-bl cells using virus particles harvested from 24 hrs drug-treated human CEM cells infected with virus assessed as reduction in viral infection measured after 48 hrs in TZM-bl cells by Firefly luciferase based assay; assay type: functional, organism-based; settings: Human immunodeficiency virus 1, NL4-3, TZM-bl
How it was run: (§1)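 Virus stocks grown by infecting 3 × 10^6 CEM cells with virus at 37 °C for 2–3 h, then RPMI with medium changes every 48 h until CPE. Infected CEM cells plated onto five-fold serial inhibitor dilutions in RPMI (top 100 μM).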

[8] = system: Human immunodeficiency virus 1; assay: Antiviral activity against drug-resistant HIV-1 harboring protease L10I/V11I/I13V/K14R/A22V/E35D/M36I/N37D/G48M/F53L/I54V/I62V/L63P/A71V/T74S/V82A/I84V/T91S/Q92K mutant infected in human TZM-bl cells using virus particles harvested from 24 hrs drug-treated human CEM cells infected with virus assessed as reduction in viral infection measured after 48 hrs in TZM-bl cells by Firefly luciferase based …; assay type: functional, organism-based; settings: Human immunodeficiency virus 1, TZM-bl
[9] = system: Human immunodeficiency virus 1; assay: Antiviral activity against drug-resistant HIV-1 harboring Gag mutation/protease I13V/G16E/V32I/L33F/K45I/M46I/A71V/L76V/V82F/I84V mutant infected in human TZM-bl cells using virus particles harvested from 24 hrs drug-treated human CEM cells infected with virus assessed as reduction in viral infection measured after 48 hrs in TZM-bl cells by Firefly luciferase based assay; assay type: functional, organism-based; settings: Human immunodeficiency virus 1, TZM-bl; how it was run: as §1
[10] = system: Human immunodeficiency virus 1; assay: Antiviral activity against drug-resistant HIV-1 harboring RT mutation/protease I13V/G16E/V32I/L33F/K45I/M46I/A71V/L76V/V82F/I84V mutant infected in human TZM-bl cells using virus particles harvested from 24 hrs drug-treated human CEM cells infected with virus assessed as reduction in viral infection measured after 48 hrs in TZM-bl cells by Firefly luciferase based assay; assay type: functional, organism-based; settings: Human immunodeficiency virus 1, TZM-bl; how it was run: as §1
in vitro = settings: human
[11] = system: Human immunodeficiency virus 1; assay: Antiviral activity against drug-resistant HIV-1 harboring protease L10F/V11I/I13V/V32I/L33F/K43T/M46L/I54L/A71V/V82I/I84V/L89M/T91S/Q92R mutant infected in human TZM-bl cells using virus particles harvested from 24 hrs drug-treated human CEM cells infected with virus assessed as reduction in viral infection measured after 48 hrs in TZM-bl cells by Firefly luciferase based assay; assay type: functional, organism-based; settings: Human immunodeficiency virus 1, TZM-bl; how it was run: as §1
[12] = system: Human immunodeficiency virus 1; assay: Antiviral activity against drug-resistant HIV-1 harboring protease L10F/I15V/M46I/I47V/I50V/F53L/A71V/V82I/I84V/L89T mutant infected in human TZM-bl cells using virus particles harvested from 24 hrs drug-treated human CEM cells infected with virus assessed as reduction in viral infection measured after 48 hrs in TZM-bl cells by Firefly luciferase based assay; assay type: functional, organism-based; settings: Human immunodeficiency virus 1, TZM-bl; how it was run: as §1
[13] = system: Human immunodeficiency virus 1; assay: Antiviral activity against drug-resistant HIV-1 harboring protease L10F/I13V/L33F/K45R/M46I/I47V/I50V/F53L/I54L/I66F/A71V/T74A/L76S/V82I mutant infected in human TZM-bl cells using virus particles harvested from 24 hrs drug-treated human CEM cells infected with virus assessed as reduction in viral infection measured after 48 hrs in TZM-bl cells by Firefly luciferase based assay; assay type: functional, organism-based; settings: Human immunodeficiency virus 1, TZM-bl; how it was run: as §1
[14] = system: Human immunodeficiency virus 1; assay: Antiviral activity against DRV-resistant HIV-1 infected in human TZM-bl cells using virus particles harvested from 24 hrs drug-treated human CEM cells infected with virus assessed as reduction in viral infection measured after 48 hrs in TZM-bl cells by Firefly luciferase based assay; assay type: functional, organism-based; settings: Human immunodeficiency virus 1, TZM-bl; how it was run: as §1

| SMILES | Ki (Protease [1]) | Ki (Protease [2]) | Ki [3] | Ki [4] | Ki [5] | EC50 [6] | CC50 (HEK-293T) | CC50 (TZM) | EC50 [7] | EC50 [8] | EC50 [9] | EC50 [10] | selectivity ratio (in vitro) | EC50 [11] | EC50 [12] | EC50 [13] | EC50 [14] |
| --- | --- | --- | --- | --- | --- | --- | --- | --- | --- | --- | --- | --- | --- | --- | --- | --- | --- |
| CCOP(=O)(COc1ccc(C[C@H](NC(=O)O[C@H]2CO[C@H]3OCC[C@H]32)[C@H](O)CN(CC(CC)CC)S(=O)(=O)c2ccc(OC)cc2)cc1)OCC | < 0.005 nM | < 0.005 nM | 0.77 nM | 1.26 nM | 2.2 nM | 5.15 nM | 22000 nM | 59000 nM | 5 nM | < 10 nM | 38 nM | 85 nM |  |  |  |  |  |
| CCOP(=O)(COc1ccc(C[C@H](NC(=O)O[C@H]2CO[C@H]3OCC[C@H]32)[C@H](O)CN(CC(CC)CC)S(=O)(=O)c2ccc(CO)cc2)cc1)OCC | < 0.005 nM | < 0.005 nM | 2.2 nM | 32.1 nM | 81.2 nM | 17 nM | 69000 nM | > 100000 nM |  |  |  |  | 4.06 |  |  |  |  |
| CCC(CC)CN(C[C@@H](O)[C@H](Cc1ccccc1)NC(=O)O[C@H]1CO[C@H]2OCC[C@H]21)S(=O)(=O)c1ccc2c(c1)OCO2 |  |  |  |  |  |  |  |  | 6 nM |  |  |  |  | 5770 nM | 6440 nM | > 100000 nM | 780 nM |
| CC(C)CN(C[C@@H](O)[C@H](Cc1ccccc1)NC(=O)O[C@H]1CO[C@H]2OCC[C@H]21)S(=O)(=O)c1ccc(N)cc1 |  |  |  |  |  | 7.73 nM |  |  | 8 nM | 56 nM |  | 1460 nM |  | 15800 nM | 1870 nM | 12900 nM | > 100000 nM |
| CCOP(=O)(COc1ccc(C[C@H](NC(=O)O[C@H]2CO[C@H]3OCC[C@H]32)[C@H](O)CN(CC(C)C)S(=O)(=O)c2ccc(OC)cc2)cc1)OCC | < 0.005 nM | < 0.005 nM | 0.56 nM | 2.1 nM | 3.6 nM | 11.8 nM | 50000 nM | > 100000 nM |  |  |  |  | 4.24 |  |  |  |  |
| CCOP(=O)(COc1ccc(C[C@H](NC(=O)O[C@H]2CO[C@H]3OCC[C@H]32)[C@H](O)CN(C[C@@H](C)CC)S(=O)(=O)c2ccc(OC)cc2)cc1)OCC | < 0.005 nM | < 0.005 nM | 0.78 nM | 3.7 nM | 10.5 nM | 9.56 nM | 33000 nM | 78000 nM |  |  |  |  | 3.45 |  |  |  |  |
| CCOP(=O)(COc1ccc(C[C@H](NC(=O)O[C@H]2CO[C@H]3OCC[C@H]32)[C@H](O)CN(CC(CC)CC)S(=O)(=O)c2ccc(N)cc2)cc1)OCC | < 0.005 nM | < 0.005 nM | 4.71 nM | 51.6 nM | 106 nM | 16 nM | 44000 nM | 96000 nM |  |  |  |  | 2.75 |  |  |  |  |
| CCOP(=O)(COc1ccc(C[C@H](NC(=O)O[C@H]2CO[C@H]3OCC[C@H]32)[C@H](O)CN(CC(CC)CC)S(=O)(=O)c2ccc3c(c2)OCO3)cc1)OCC | < 0.005 nM | < 0.005 nM | 0.37 nM | 1.6 nM | 6.9 nM | 3.11 nM | 21000 nM | > 100000 nM | 3 nM | < 10 nM |  |  |  |  |  |  |  |
| CCOP(=O)(COc1ccc(C[C@H](NC(=O)O[C@H]2CO[C@H]3OCC[C@H]32)[C@H](O)CN(CC(CC)CC)S(=O)(=O)c2ccc3ncsc3c2)cc1)OCC | < 0.005 nM | < 0.005 nM | 0.25 nM | 0.24 nM | 3.2 nM | 10.7 nM | 22000 nM | 43000 nM |  |  |  |  | 2.06 |  |  |  |  |
| CCOP(=O)(COc1ccc(C[C@H](NC(=O)O[C@H]2CO[C@H]3OCC[C@H]32)[C@H](O)CN(C[C@@H](C)CC)S(=O)(=O)c2ccc(N)cc2)cc1)OCC | < 0.005 nM | < 0.005 nM | 13.3 nM | 146 nM | 259 nM | 22.9 nM | 92000 nM | > 100000 nM |  |  |  |  | 4.02 |  |  |  |  |
| CCOP(=O)(COc1ccc(C[C@H](NC(=O)O[C@H]2CO[C@H]3OCC[C@H]32)[C@H](O)CN(C[C@@H](C)CC)S(=O)(=O)c2ccc3c(c2)OCO3)cc1)OCC | < 0.005 nM | < 0.005 nM |  |  |  |  | 31000 nM | > 100000 nM |  |  |  |  |  |  |  |  |  |
| CCOP(=O)(COc1ccc(C[C@H](NC(=O)O[C@H]2CO[C@H]3OCC[C@H]32)[C@H](O)CN(CC(C)C)S(=O)(=O)c2ccc3c(c2)OCO3)cc1)OCC | < 0.005 nM | < 0.005 nM | 2.2 nM | 4.5 nM | 63.5 nM | 5.67 nM | 68000 nM | > 100000 nM |  |  |  |  | 12 |  |  |  |  |
| CCOP(=O)(COc1ccc(C[C@H](NC(=O)O[C@H]2CO[C@H]3OCC[C@H]32)[C@H](O)CN(C[C@@H](C)CC)S(=O)(=O)c2ccc3ncsc3c2)cc1)OCC | < 0.005 nM | < 0.005 nM | 1.8 nM | 1.2 nM | 9.03 nM | 9.93 nM | 23000 nM | 53000 nM |  |  |  |  | 2.32 |  |  |  |  |
| CCOP(=O)(COc1ccc(C[C@H](NC(=O)O[C@H]2CO[C@H]3OCC[C@H]32)[C@H](O)CN(CC(C)C)S(=O)(=O)c2ccc3ncsc3c2)cc1)OCC | < 0.005 nM | < 0.005 nM | 0.93 nM | 1.9 nM | 15 nM | 10.4 nM | 45000 nM | > 100000 nM |  |  |  |  | 4.33 |  |  |  |  |
